Results from ChEMBL document CHEMBL1932999, “Increased susceptibility to resveratrol of Helicobacter pylori strains isolated from patients with gastric carcinoma” (2011).
Converted amounts (≈) assume the structure as drawn.

Assays:
Assay type in all cases: functional
[1] = tested on: Helicobacter pylori; test: Antibacterial activity against CagA-deficient Helicobacter pylori G204 isolated from chronic gastritis patient after 48 hrs compound exposure followed by incubation on Columbia-blood agar plate for 3 to 5 days
In short: (§1)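 Compound dissolved in water with 4% DMSO, filter-sterilized, and serially twofold diluted in Brucella broth with 10% bovine fetal serum. Inoculum from 48 h microaerobic Brucella agar-BFS cultures, added at approximately 10^6 CFU/mL final. Broth incubated microaerobically at 37 °C for 24 or 48 h, then each dilution subcultured onto Columbia-blood agar. MBC is the lowest concentration with no growth on subculture. Triplicate; mean ± SD.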

[2] = tested on: Helicobacter pylori; test: Antibacterial activity against CagA-expressing Helicobacter pylori CCUG17874 isolated from chronic gastritis patient after 48 hrs compound exposure followed by incubation on Columbia-blood agar plate for 3 to 5 days; in short: as §1
[3] = tested on: Helicobacter pylori; test: Antibacterial activity against CagA-expressing Helicobacter pylori MDO21 isolated from chronic gastritis patient after 48 hrs compound exposure followed by incubation on Columbia-blood agar plate for 3 to 5 days; in short: as §1
[4] = tested on: Helicobacter pylori; test: Antibacterial activity against CagA-expressing Helicobacter pylori MD6 isolated from chronic gastritis patient after 48 hrs compound exposure followed by incubation on Columbia-blood agar plate for 3 to 5 days; in short: as §1
[5] = tested on: Helicobacter pylori; test: Antibacterial activity against CagA-expressing Helicobacter pylori 328 isolated from chronic gastritis patient after 48 hrs compound exposure followed by incubation on Columbia-blood agar plate for 3 to 5 days; in short: as §1
[6] = tested on: Helicobacter pylori; test: Antibacterial activity against CagA-expressing Helicobacter pylori G27 isolated from chronic gastritis patient after 48 hrs compound exposure followed by incubation on Columbia-blood agar plate for 3 to 5 days; in short: as §1
[7] = tested on: Helicobacter pylori; test: Antibacterial activity against CagA-expressing Helicobacter pylori Ma01 isolated from chronic gastritis patient after 48 hrs compound exposure followed by incubation on Columbia-blood agar plate for 3 to 5 days; in short: as §1
[8] = tested on: Helicobacter pylori; test: Antibacterial activity against CagA-expressing Helicobacter pylori SI10 isolated from chronic gastritis patient after 48 hrs compound exposure followed by incubation on Columbia-blood agar plate for 3 to 5 days
In short: (§2)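 Broth microdilution MBC against clinical H. pylori isolates (cagA by PCR; stocks kept frozen in Columbia broth with 20% glycerol). Compound dissolved in water with 4% DMSO, filter-sterilized, double diluted in Brucella broth with 10% fetal bovine serum. Inoculum about 10^6 CFU/mL from 48 h microaerobic Brucella agar-BFS cultures. Plates held microaerobically at 37 °C for 24 and 48 h. Each well was then spotted onto Columbia-blood agar for 3-5 days. MBC is the lowest concentration giving no regrowth. Triplicate, mean ± SD.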

[9] = tested on: Helicobacter pylori; test: Antibacterial activity against CagA-expressing Helicobacter pylori G39 isolated from chronic gastritis patient after 48 hrs compound exposure followed by incubation on Columbia-blood agar plate for 3 to 5 days; in short: as §1
[10] = tested on: Helicobacter pylori; test: Antibacterial activity against CagA-expressing Helicobacter pylori G20 isolated from chronic gastritis patient after 48 hrs compound exposure followed by incubation on Columbia-blood agar plate for 3 to 5 days; in short: as §1
[11] = tested on: Helicobacter pylori; test: Antibacterial activity against CagA-expressing Helicobacter pylori 10K isolated from gastric carcinoma patient after 48 hrs compound exposure followed by incubation on Columbia-blood agar plate for 3 to 5 days; in short: as §1
[12] = tested on: Helicobacter pylori; test: Antibacterial activity against CagA-expressing Helicobacter pylori 18K7 isolated from gastric carcinoma patient after 48 hrs compound exposure followed by incubation on Columbia-blood agar plate for 3 to 5 days; in short: as §1
[13] = tested on: Helicobacter pylori; test: Antibacterial activity against CagA-deficient Helicobacter pylori G50 isolated from chronic gastritis patient after 24 hrs compound exposure followed by incubation on Columbia-blood agar plate for 3 to 5 days; in short: as §1
[14] = tested on: Helicobacter pylori; test: Antibacterial activity against CagA-deficient Helicobacter pylori G21b isolated from chronic gastritis patient after 24 hrs compound exposure followed by incubation on Columbia-blood agar plate for 3 to 5 days; in short: as §1
[15] = tested on: Helicobacter pylori; test: Antibacterial activity against CagA-deficient Helicobacter pylori G104 isolated from chronic gastritis patient after 24 hrs compound exposure followed by incubation on Columbia-blood agar plate for 3 to 5 days; in short: as §1
[16] = tested on: Helicobacter pylori; test: Antibacterial activity against CagA-deficient Helicobacter pylori Ba142 isolated from chronic gastritis patient after 24 hrs compound exposure followed by incubation on Columbia-blood agar plate for 3 to 5 days; in short: as §1
[17] = tested on: Helicobacter pylori; test: Antibacterial activity against CagA-deficient Helicobacter pylori NS23 isolated from chronic gastritis patient after 24 hrs compound exposure followed by incubation on Columbia-blood agar plate for 3 to 5 days; in short: as §1
[18] = tested on: Helicobacter pylori; test: Antibacterial activity against CagA-deficient Helicobacter pylori 328 KM isolated from chronic gastritis patient after 24 hrs compound exposure followed by incubation on Columbia-blood agar plate for 3 to 5 days; in short: as §1
[19] = tested on: Helicobacter pylori; test: Antibacterial activity against CagA-deficient Helicobacter pylori G12 isolated from chronic gastritis patient after 24 hrs compound exposure followed by incubation on Columbia-blood agar plate for 3 to 5 days; in short: as §1
[20] = tested on: Helicobacter pylori; test: Antibacterial activity against CagA-deficient Helicobacter pylori G204 isolated from chronic gastritis patient after 24 hrs compound exposure followed by incubation on Columbia-blood agar plate for 3 to 5 days; in short: as §1
[21] = tested on: Helicobacter pylori; test: Antibacterial activity against CagA-expressing Helicobacter pylori CCUG17874 isolated from chronic gastritis patient after 24 hrs compound exposure followed by incubation on Columbia-blood agar plate for 3 to 5 days; in short: as §1
[22] = tested on: Helicobacter pylori; test: Antibacterial activity against CagA-expressing Helicobacter pylori MDO21 isolated from chronic gastritis patient after 24 hrs compound exposure followed by incubation on Columbia-blood agar plate for 3 to 5 days; in short: as §1
[23] = tested on: Helicobacter pylori; test: Antibacterial activity against CagA-expressing Helicobacter pylori MD6 isolated from chronic gastritis patient after 24 hrs compound exposure followed by incubation on Columbia-blood agar plate for 3 to 5 days; in short: as §1
[24] = tested on: Helicobacter pylori; test: Antibacterial activity against CagA-expressing Helicobacter pylori 328 isolated from chronic gastritis patient after 24 hrs compound exposure followed by incubation on Columbia-blood agar plate for 3 to 5 days; in short: as §1
[25] = tested on: Helicobacter pylori; test: Antibacterial activity against CagA-expressing Helicobacter pylori G27 isolated from chronic gastritis patient after 24 hrs compound exposure followed by incubation on Columbia-blood agar plate for 3 to 5 days; in short: as §1
[26] = tested on: Helicobacter pylori; test: Antibacterial activity against CagA-expressing Helicobacter pylori Ma01 isolated from chronic gastritis patient after 24 hrs compound exposure followed by incubation on Columbia-blood agar plate for 3 to 5 days; in short: as §1
[27] = tested on: Helicobacter pylori; test: Antibacterial activity against CagA-expressing Helicobacter pylori SI10 isolated from chronic gastritis patient after 24 hrs compound exposure followed by incubation on Columbia-blood agar plate for 3 to 5 days; in short: as §2
[28] = tested on: Helicobacter pylori; test: Antibacterial activity against CagA-expressing Helicobacter pylori G39 isolated from chronic gastritis patient after 24 hrs compound exposure followed by incubation on Columbia-blood agar plate for 3 to 5 days; in short: as §1
[29] = tested on: Helicobacter pylori; test: Antibacterial activity against CagA-expressing Helicobacter pylori G20 isolated from chronic gastritis patient after 24 hrs compound exposure followed by incubation on Columbia-blood agar plate for 3 to 5 days; in short: as §1
[30] = tested on: Helicobacter pylori; test: Antibacterial activity against CagA-expressing Helicobacter pylori 10K isolated from gastric carcinoma patient after 24 hrs compound exposure followed by incubation on Columbia-blood agar plate for 3 to 5 days; in short: as §1
[31] = tested on: Helicobacter pylori; test: Antibacterial activity against CagA-expressing Helicobacter pylori 18K7 isolated from gastric carcinoma patient after 24 hrs compound exposure followed by incubation on Columbia-blood agar plate for 3 to 5 days; in short: as §1
[32] = tested on: Helicobacter pylori; test: Antibacterial activity against CagA-expressing Helicobacter pylori 10Kb isolated from gastric carcinoma patient after 24 hrs compound exposure followed by incubation on Columbia-blood agar plate for 3 to 5 days; in short: as §1
[33] = tested on: Helicobacter pylori; test: Antibacterial activity against CagA-expressing Helicobacter pylori 17C7 isolated from gastric carcinoma patient after 24 hrs compound exposure followed by incubation on Columbia-blood agar plate for 3 to 5 days; in short: as §1
[34] = tested on: Helicobacter pylori; test: Antibacterial activity against CagA-expressing Helicobacter pylori 18C7 isolated from gastric carcinoma patient after 24 hrs compound exposure followed by incubation on Columbia-blood agar plate for 3 to 5 days; in short: as §1
[35] = tested on: Helicobacter pylori; test: Antibacterial activity against CagA-expressing Helicobacter pylori 4Cb isolated from gastric carcinoma patient after 24 hrs compound exposure followed by incubation on Columbia-blood agar plate for 3 to 5 days; in short: as §1

Oc1ccc(/C=C/c2cc(O)cc(O)c2)cc1 [RESVERATROL]
MBC [1]: 648 µg/mL (≈ 2840 µM) | MBC [2]: 295 µg/mL (≈ 1290 µM) | MBC [3]: 295 µg/mL (≈ 1290 µM) | MBC [4]: 295 µg/mL (≈ 1290 µM) | MBC [5]: 295 µg/mL (≈ 1290 µM) | MBC [6]: 295 µg/mL (≈ 1290 µM) | MBC [7]: 589 µg/mL (≈ 2580 µM) | MBC [8]: 295 µg/mL (≈ 1290 µM) | MBC [9]: 320 µg/mL (≈ 1400 µM) | MBC [10]: 640 µg/mL (≈ 2800 µM) | MBC [11]: 74 µg/mL (≈ 324 µM) | MBC [12]: 147 µg/mL (≈ 644 µM) | MBC [13]: 295 µg/mL (≈ 1290 µM) | MBC [14]: 295 µg/mL (≈ 1290 µM) | MBC [15]: 295 µg/mL (≈ 1290 µM) | MBC [16]: 295 µg/mL (≈ 1290 µM) | MBC [17]: 147 µg/mL (≈ 644 µM) | MBC [18]: 147 µg/mL (≈ 644 µM) | MBC [19]: 648 µg/mL (≈ 2840 µM) | MBC [20]: 648 µg/mL (≈ 2840 µM) | MBC [21]: 589 µg/mL (≈ 2580 µM) | MBC [22]: 295 µg/mL (≈ 1290 µM) | MBC [23]: 589 µg/mL (≈ 2580 µM) | MBC [24]: 295 µg/mL (≈ 1290 µM) | MBC [25]: 295 µg/mL (≈ 1290 µM) | MBC [26]: 589 µg/mL (≈ 2580 µM) | MBC [27]: 589 µg/mL (≈ 2580 µM) | MBC [28]: 640 µg/mL (≈ 2800 µM) | MBC [29]: 1280 µg/mL (≈ 5610 µM) | MBC [30]: 74 µg/mL (≈ 324 µM) | MBC [31]: 147 µg/mL (≈ 644 µM) | MBC [32]: 147 µg/mL (≈ 644 µM) | MBC [33]: 37 µg/mL (≈ 162 µM) | MBC [34]: 37 µg/mL (≈ 162 µM) | MBC [35]: 147 µg/mL (≈ 644 µM)
